Results on six compounds are retold here after ChEMBL document CHEMBL2163229, “Identifying novel adenosine receptor ligands by simultaneous proteochemometric modeling of rat and human bioactivity data” (J Med Chem, 2012).

For test [1], the target named is T1, Adenosine receptor A2a (Homo sapiens, UniProt P29274). Description: Displacement of [3H]ZM241385 from human adenosine A2A receptor expressed in HEK 293 cells after 2 hrs by scintillation counting. The class given is cell-based, HEK293. For orientation: Loss of bound radioactivity is the signal in a displacement assay; it reports binding, not function.
T1 sequence (P29274 whole entry): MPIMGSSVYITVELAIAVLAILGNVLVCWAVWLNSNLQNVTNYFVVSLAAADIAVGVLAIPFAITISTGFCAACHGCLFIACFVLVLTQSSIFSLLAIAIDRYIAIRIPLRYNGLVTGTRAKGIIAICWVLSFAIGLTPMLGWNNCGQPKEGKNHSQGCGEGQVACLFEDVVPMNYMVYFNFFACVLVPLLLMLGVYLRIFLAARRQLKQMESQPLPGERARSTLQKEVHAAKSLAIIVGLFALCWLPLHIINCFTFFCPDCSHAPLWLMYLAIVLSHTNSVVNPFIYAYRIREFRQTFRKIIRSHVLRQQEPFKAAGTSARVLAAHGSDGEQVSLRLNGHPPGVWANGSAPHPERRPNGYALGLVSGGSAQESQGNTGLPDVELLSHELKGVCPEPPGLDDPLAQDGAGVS
Test [2] has as its target T2, Adenosine receptor A3 (Homo sapiens) (UniProt P0DMS8).
T2 sequence (whole entry): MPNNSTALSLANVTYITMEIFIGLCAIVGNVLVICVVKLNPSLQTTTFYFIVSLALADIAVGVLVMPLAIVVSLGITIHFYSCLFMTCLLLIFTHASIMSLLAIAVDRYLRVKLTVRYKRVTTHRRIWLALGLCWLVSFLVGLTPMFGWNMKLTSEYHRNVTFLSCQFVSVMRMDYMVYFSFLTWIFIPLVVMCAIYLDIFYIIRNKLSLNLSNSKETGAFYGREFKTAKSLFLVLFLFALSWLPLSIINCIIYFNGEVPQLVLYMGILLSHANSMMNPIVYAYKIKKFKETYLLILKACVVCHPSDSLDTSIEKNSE
Description: Displacement of [3H]PSB11 from human adenosine A3 receptor expressed in HEK 293 cells at 10 uM after 1 hr by scintillation counting. Format: cell-based. Particulars: HEK293.

In a further test the target is T3, Adenosine receptor A1 (Homo sapiens, UniProt P30542).
T3 sequence (P30542 whole entry): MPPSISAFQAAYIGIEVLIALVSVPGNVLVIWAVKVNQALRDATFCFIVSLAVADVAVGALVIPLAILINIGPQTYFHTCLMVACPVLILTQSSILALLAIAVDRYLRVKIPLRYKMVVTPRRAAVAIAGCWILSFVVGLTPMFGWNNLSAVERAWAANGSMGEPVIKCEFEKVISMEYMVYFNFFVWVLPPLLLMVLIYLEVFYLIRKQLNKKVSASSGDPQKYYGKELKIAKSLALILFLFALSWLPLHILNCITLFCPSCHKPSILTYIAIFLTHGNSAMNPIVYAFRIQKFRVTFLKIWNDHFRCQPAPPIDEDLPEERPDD
The test can be described thus: Displacement of [3H]DPCPX from human adenosine A1 receptor expressed in CHO cells after 1 hr by scintillation counting. The class given is cell-based.

For test [3], the target named is T4, Adenosine receptor A2b (Homo sapiens) (UniProt P29275).
T4 sequence (whole entry): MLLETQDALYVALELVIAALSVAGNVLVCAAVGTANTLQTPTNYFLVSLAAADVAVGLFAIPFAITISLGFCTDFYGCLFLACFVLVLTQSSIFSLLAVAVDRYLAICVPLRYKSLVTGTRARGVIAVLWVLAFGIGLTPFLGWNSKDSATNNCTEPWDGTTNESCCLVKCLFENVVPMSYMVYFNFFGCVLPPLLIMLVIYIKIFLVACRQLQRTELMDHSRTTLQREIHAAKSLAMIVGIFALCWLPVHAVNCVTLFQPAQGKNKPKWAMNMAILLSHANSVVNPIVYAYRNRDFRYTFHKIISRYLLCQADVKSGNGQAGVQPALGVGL
The test can be described thus: Displacement of [3H][…] from human adenosine A2B receptor expressed in CHO cells at 10 uM after 2 hrs by scintillation counting. Format: cell-based. Put shortly: (§1)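 Stably transfected CHO membranes (15 μg protein) with 1.0 nM [3H]PSB603 final in 50 mM Tris·HCl pH 7.4, 1 U/mL ADA, 0.1% CHAPS, 2 h at 25 °C. Nonspecific binding with 100 μM NECA. GF/C filtration; washes in ice-cold Tris·HCl pH 7.4 plus 0.1% BSA. Ki by nonlinear regression using radioligand Ki of 0.41 nM.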

Test [4] addresses T1, Adenosine receptor A2a. The test can be described thus: Displacement of [3H]ZM241385 from human adenosine A2A receptor expressed in HEK 293 cells at 10 uM after 2 hrs by scintillation counting. The class given is cell-based. Particulars: HEK293.
The target in a further test is T5, Adenosine receptor A3 (Homo sapiens, UniProt P0DMS8).
T5 sequence (P0DMS8 whole entry): T2 sequence (whole entry)
Description: Displacement of [3H]PSB11 from human adenosine A3 receptor expressed in HEK 293 cells after 1 hr by scintillation counting. The class given is cell-based, HEK293.

For the next test, the target named is T6, Adenosine receptor A2b (Homo sapiens, UniProt P29275).
T6 sequence (P29275 whole entry): T4 sequence (whole entry)
Description: Displacement of [3H][…] from human adenosine A2B receptor expressed in CHO cells after 2 hrs by scintillation counting. Format: cell-based. In short, it runs like this:
as §1

The target of test [5] is T7, Adenosine receptor A1 (Homo sapiens) (UniProt P30542).
T7 sequence (whole entry): T3 sequence (P30542 whole entry)
The test can be described thus: Displacement of [3H]DPCPX from human adenosine A1 receptor expressed in CHO cells at 10 uM after 1 hr by scintillation counting. The class given is cell-based.

Consider `COc1nc(N)c(C#N)c(-c2ccc3c(c2)OCO3)c1C#N`, for which the Ki at Adenosine receptor A2a [1] worked out at 31000 nM; at Adenosine receptor A1, 510 nM. For the same compound, the results for the inhibition in test [2] and in test [3] were 21% and 32%, respectively.
For `C=CCn1c(=O)[nH]c2nc3cc(NC(C)=O)ccc3nc2c1=O`, the inhibition in test [2] was -3%; at Adenosine receptor A2a [4], 42%; in test [3] it was 14%. The compound further came in with a Ki on Adenosine receptor A1 of 3200 nM.
`Nc1nc(-c2ccccc2)nc(-c2ccccc2O)n1`: the Ki at Adenosine receptor A2a [1] came out at 43 nM; at Adenosine receptor A3, 440 nM; on Adenosine receptor A2b it was 220 nM; at Adenosine receptor A1, 7.2 nM.
At Adenosine receptor A2a [1], `COCc1cc(C)nc2sc(-c3nc(N)nc(N(C)C)n3)c(N)c12` yielded a Ki of 1600 nM. Further, the results for the inhibition in test [2], in test [5] and in test [3] were 33%, 35% and -5%, respectively.
On to `O=C(Cc1ccccc1)Nc1nn2c(-c3ccco3)nnc2s1`, for which the Ki at Adenosine receptor A2a [1] is 5100 nM. In addition, the inhibition in test [2] was 3%; in test [5], 44%; in test [3] it was -8%.
On to `N#Cc1cnc(N)nc1-c1ccccc1`, for which the Ki was determined as 300 nM at Adenosine receptor A2a [1] and 900 nM on Adenosine receptor A1. For the same compound, the inhibition in test [2] is 13%.

The term Ki denotes the equilibrium dissociation constant of an inhibitor or competing ligand from its target. By inhibition is commonly meant the drop in the measured response relative to a control, in per cent.
